# Hit rate of the full screen: of about 320,000 compounds, about 200 (0.062%) were called active. The sample as a whole holds a higher share of actives than the screen did. Unmarked numbers belong to inactive results.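 The calls were made as follows: active = activation above that plate's cutoff, the mean activation of tested compounds plus 3 SD (cut at about 6.6% in these data, passing the limit was not always enough); inactive = the rest.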
# Molecular target: Oxytocin receptor (Homo sapiens) (UniProt P30559)
# Assay: human OXTR potentiators, primary screen, fluorescence, CHO-OTR cells, Fluo-8 calcium (AID 2445);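 also: 100% uses oxytocin at 75 nM as the full agonist control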
# Details: Fluo-8 calcium fluorescence, potentiator mode, at 3 µM, stronger effect = higher value, 0% = oxytocin EC15, 100% = EC100
# Summary of the method: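 Measured by – Fluo-8 calcium dye fluorescence · Test system – human OTR in CHO cells · Dosing – one concentration, 3.0 µM compound · Controls – EC15 oxytocin alone as 0%, 75 nM oxytocin as 100% · Evaluation – normalized max/min fluorescence ratio, % activation · Timing – 6 min pre-incubation, 100 s read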
# Oxytocin receptor (Homo sapiens), sequence (P30559 whole entry, looked up): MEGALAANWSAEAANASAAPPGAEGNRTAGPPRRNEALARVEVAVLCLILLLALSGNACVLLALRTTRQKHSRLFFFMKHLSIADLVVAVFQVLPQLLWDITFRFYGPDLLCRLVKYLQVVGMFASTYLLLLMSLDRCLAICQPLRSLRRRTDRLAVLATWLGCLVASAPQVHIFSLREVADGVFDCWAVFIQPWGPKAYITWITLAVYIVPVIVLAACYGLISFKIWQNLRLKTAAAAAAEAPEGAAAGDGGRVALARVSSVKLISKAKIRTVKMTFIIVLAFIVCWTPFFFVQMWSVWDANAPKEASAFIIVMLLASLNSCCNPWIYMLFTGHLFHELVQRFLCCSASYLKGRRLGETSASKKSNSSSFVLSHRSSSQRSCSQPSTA
row,Compound,activation
1,c1ccc(-c2cn3c(n2)CCc2ccc4cccnc4c2-3)cc1,0.09%
2,Cc1c(-c2nn(C)c(=O)c3ccccc23)oc2ccc(F)cc2c1=O,-8.96%
3,O=C(COc1ncnc2c(Cl)cc(Cl)cc12)N1CCN(S(=O)(=O)c2ccccc2)CC1,-0.15%
4,Cc1ccc(NC(=O)COc2coc(CN3CCc4ccccc4C3)cc2=O)cc1Cl,-8.11%
5,OCCN1CCOCCOCCN(CCO)CCN(CCO)CC1,-14%
6,CN(C(=O)c1cccc(NC(=O)Cc2ccc([N+](=O)[O-])cc2)c1)C1CCC1,-0.31%
7,Cc1ccc(N2C(=O)CN=C2Nc2nc(C)cc(C)n2)cc1,-1.27%
8,Nc1ccc(SCCN2C(=O)c3ccccc3C2=O)cc1,-2.44%
9,O=C(COC(=O)CCc1nc2ccccc2c(=O)[nH]1)Nc1ccc(N2CCOCC2)cc1,-2.47%
10,Cc1ccc(-n2ncc3c2CC(C)(C)CC3NC(=O)CCc2cnn(C)c2)cc1 (centres undefined),-3.78%
11,CCS(=O)(=O)c1ccc2c(c1)N(S(=O)(=O)c1ccccc1)CC(C(=O)O)O2 (centres undefined),-11.9%
12,COc1ccc2c(c1)CC[C@@H]1[C@@H]2CC[C@]2(C)C(=O)CC[C@@H]12,-6.25%
13,COc1ccccc1C(=O)NC(=S)Nc1ccccc1N1CCCCC1,-5.57%
14,COC(=O)C1=C[C@@H](C(=O)OC)[C@@H]2C3=C(C(=O)[C@]2(C)NC(=O)c2ccccc2)[C@H](C)n2c(=O)n(C)c(=O)n2[C@@H]3C1,-11.9%
15,Cc1cc(C(=O)OCC(=O)Nc2ccccc2Cl)c(C)o1,1.55%
16,CCCCNc1c(-c2cccc(Sc3ccc(OC)cc3)c2)nc2ccccn12,-2.7%
17,Cc1ccc(S(=O)(=O)N(CCCN(C)C)Cc2ccc3c(c2)OCO3)cc1,-1.86%
18,CCC(=O)N1CCN=C1SCc1ccc(F)cc1,-4.47%
19,CC1CCCCC12NC(=O)N(CC(=O)Nc1ccc(S(=O)(=O)Nc3ncccn3)cc1)C2=O (centres undefined),1.55%
20,CC(Oc1ccc(F)cc1)C(=O)Nc1ccccc1C(=O)NC1CC1 (centres undefined),2.5%
21,O=C(NCCc1ccccn1)c1cc(C(=O)C2CCCCC2)c[nH]1,-8.37%
22,O=S1(=O)CCOC[C@H](CC2CCCCC2)N1Cc1ccc(F)cc1,0.09%
23,Cc1ccc(CNS(=O)(=O)c2ccc3c(c2)N(C)CCO3)cc1,-5.63%

row,Compound,activation
1,CC(=O)N/C(=N/c1nc(C)cc(C)n1)Nc1ccc(F)cc1F,2.96%
2,CCOc1ccc(CNC(=O)CCC(=O)N2CCSc3ccccc32)cc1,-5.95%
3,CCCc1cc(=O)oc2cc(OCC(=O)Nc3ccc(CN4CCOCC4)cc3)c(Cl)cc12,2.03%
4,Cc1ccc(S(=O)(=O)NC2(C(F)(F)F)NC(=O)N(CCc3ccccc3)C2=O)cc1 (centres undefined),-18.6%
5,COc1cc2c(cc1OC)C(c1ccc(C)o1)CC(=O)N2 (centres undefined),6.71% (active)
6,COc1ccccc1CNS(=O)(=O)CC12CCC(CC1=O)C2(C)C (centres undefined),-12.6%
7,CCCCCCCCCCCCN1[C@@H](CC(C)=O)c2cc(F)cc(F)c2S1(=O)=O,9.85%
8,CCCCn1c(N)c(N2CCOCC2)c(=O)n(CC(=O)NCCc2ccccc2)c1=O,14.8% (active)
9,COc1cc(OC)cc(C(=O)N[C@H](C(=O)NNC(=O)c2ccc(Br)cc2)C(C)C)c1,0.41%
10,Cc1ccc(CNC(=O)C2CCCN2S(=O)(=O)c2ccc3c(c2)C(C)(C)C(=O)N3C)cc1 (centres undefined),-1.94%
11,Cc1nc(-c2ccc(F)cc2)c(CC(=O)N2CCN(S(=O)(=O)c3ccc(F)cc3)CC2)s1,-7.74%
12,COCCCNC(=O)CSc1nc2ccc(N3CCOCC3)cc2c(=O)n1CCc1ccccc1,-1.26%
13,O=C(CN(Cc1ccccc1)C(=O)CCC(=O)Nc1ccccn1)NCCc1ccccc1,-8.23%
14,Cc1cc(C)cc(N(CCC#N)C(=O)CN2C(=O)NC3(CCCC3)C2=O)c1,-5.16%
15,COc1ccc(SCc2noc(C(=O)NCC3CCCO3)c2C(=O)O)cc1 (centres undefined),3.88%
16,Cc1cccn2c(=O)nc(SCC(=O)NCc3ccccc3Cl)nc12,-9.43%
17,COc1ccc(CNc2cc(C)cc(C)c2)cc1OC,-5.89%
18,C/C(=N\NC(=O)c1ccc(C)cc1)C1C(=O)c2ccccc2C1=O,-16.2%
19,CC(C)N(Cc1ccccc1)C(=O)COC(=O)c1cnccn1,-12.7%
20,COc1cc(/C=C2\SC(=O)NC2=O)ccc1OCc1ccc(Cl)nc1,-15.2%
21,C=CCNC(=O)c1ccc2c3n(nc2c1)-c1ccc(C)cc1CO3,-15.6%
22,O=C(NCCCN1CCCCC1)C1CCCN(c2ncnc3c2nc2n3CCCCC2)C1 (centres undefined),-5.62%
23,CCCCCCSc1ccc(-c2nc3ccc(Cl)cn3c2NCc2ccccc2)cc1,-4.96%

row,Compound,activation
1,COc1ccc([C@H]2[C@H](C(C)=O)N3N=Cc4ccccc4C3C23C(=O)OC(C)(C)OC3=O)cc1 (some centres undefined),-5.56%
2,CN1CCN(c2ccc(CNS(=O)(=O)c3cccc(F)c3)cc2)CC1,-0.68%
3,Cc1ccc(OCC(O)CN2CCN(CC(O)COc3ccc(C)cc3Cl)CC2)c(Cl)c1 (centres undefined),12.6% (active)
4,C=CCNC(=O)COC(=O)CNC(=O)c1cc(Cl)cc([N+](=O)[O-])c1,6.81%
5,Cc1ccc(-c2nnc(-n3nnc4ccccc43)c3ccccc23)cc1,-11.2%
6,Cn1c(N)c(C(=O)COC(=O)c2ccccc2NCc2ccco2)c(=O)n(C)c1=O,-14.4%
7,Cc1c(CN2CCC(CO)(CCOc3ccccc3)CC2)[nH]c2ccc(Cl)cc12,-15%
8,NC(=O)C1CC(=O)N(c2ccc(OCC(=O)NCc3ccccc3)cc2)C1 (centres undefined),2.9%
9,CCCCCCNS(=O)(=O)c1ccccc1Br,-3.1%
10,OC(COc1ccc(F)cc1Cl)CN1CCc2ccccc2C1 (centres undefined),-6.27%
11,CCc1cc2c(SCC(=O)Nc3ncc(Cl)c(C)c3Cl)ncnc2s1,-3.54%
12,C=CCOC(=O)C1=C[C@@H](c2ccc3c(c2)OCO3)C[C@@H](OCCCCO)O1,-0.78%
13,Cc1cccc(NC(=O)Cn2c(=O)n(Cc3ccccc3)c(=O)c3c(C)c(C)sc32)c1,-5.82%
14,CCOc1ccc(-c2c(C)n([O-])c3c([n+]2=O)CCCC3)cc1,-2.39%
15,CC(C)(CNC(=O)CNC(=O)C1CCCCC1)N1CCOCC1,-6.61%
16,Cc1cc(NC(=O)Nc2c[nH]c(=O)[nH]c2=O)ccc1Br,-3.04%
17,CCc1c(SCCC(=O)O)nc2ccccc2c1C,2.81%
18,Cc1ccccc1CCN(CC(=O)NC1CCCCC1)C(=O)c1csnn1,-12.1%
19,CCc1ccnc(NS(=O)(=O)c2ccc3c(c2)OCCO3)c1,-3.79%
20,CC1CCCC(NC(=O)CSc2nccn2C)C1C (centres undefined),-21.1%
21,Cc1ccc(N2C(=O)SC(N(CC(=O)O)c3ccc(C)cc3)C2=O)cc1 (centres undefined),-15.1%
22,Nc1cc(OC(=O)c2ccccc2Br)nn1S(=O)(=O)c1ccccc1,-18.3%
23,CCOC(=O)C1=C(N)N2C(=O)C(C)SC2=C(C(=O)OCC)C1c1cc(OC)c(OC)c(OC)c1 (centres undefined),3.06%

row,Compound,activation
1,CC(C)CN(C(=O)CSc1ncnc2sccc12)C1CCS(=O)(=O)C1 (centres undefined),-5.65%
2,O=C(Nc1ccc(F)cc1)C1CCN(C(=O)c2ccc([N+](=O)[O-])cc2)CC1,-7.48%
3,COc1cc(OC)c(C(=O)OC(C)C(=O)Nc2cc(C(F)(F)F)ccc2Cl)cc1OC (centres undefined),-8.37%
4,Cc1nc(NCc2ccccc2)c(C(N)=O)c2c1COC(C)(C)C2,-7.89%
5,Cc1c(C)c2c(OCC(=O)N[C@@H](C(=O)O)c3ccccc3)cc3c(c2oc1=O)CCC(C)(C)O3,0.86%
6,COc1cccc(N2CCN(c3ccc4nnc(CCC(=O)N5CCN(C)CC5)n4n3)CC2)c1,-0.01%
7,O=S(=O)(NCCOc1cccc2cccnc12)c1ccc(F)cc1,-8.04%
8,COC(=O)CSc1snnc1-c1ccc(Cl)c(Cl)c1,-15.7%
9,Cc1ccc(N/N=C2\COC(C)(C)CC2=O)cc1,-4.26%
10,COc1ccc(Br)c2c1C(=O)CC2,-5.51%
11,Cc1cc(C)cc(NC(=O)CN2C(=O)c3ccccc3C2=O)c1,-3.2%
12,O=C(NCC(c1ccco1)N1CCc2ccccc21)c1cccc(F)c1 (centres undefined),-9.25%
13,CCCCNc1c(-c2ccc(OC)c(Sc3ccc(OC)cc3)c2)nc2ccc(Cl)cn12,13.1% (active)
14,Cc1ccc(Cl)cc1NC(=O)CN1CCN(S(=O)(=O)N2CCOCC2)CC1,-9.03%
15,CCN(CC(=O)NCc1cccs1)C(=O)c1cccc(S(=O)(=O)Nc2ccccc2OC)c1,-5.42%
16,CCOC(=O)c1ccccc1NC(=O)c1c(N)n(C)c(=O)[nH]c1=O,-5.38%
17,COc1ccc(C[C@H]2CN3C(=NC[C@H]3C)N2CCNC(=O)CCC2CCCCC2)cc1,3.05%
18,CN1C(=O)[C@H]2[C@@H](C3CC3)N3C(=O)CN(Cc4ccccc4)C(=O)[C@@]3(C)[C@H]2C1=O,-2.37%
19,O=C(NCc1ccccc1)C1CCN(C(=O)Cc2ccccc2)CC1,-0.95%
20,COCCn1c(CN(Cc2ccccc2)Cc2ccccc2)nc2c1c(=O)n(C)c(=O)n2C,6.98% (active)

# Reference: PubChem BioAssay AID2445 (The Scripps Research Institute Molecular Screening Center, 2010)
